The list is not random: actives were taken first. Their share in the collection is about 0.99%.
GSK3 alpha inh: human GSK-3 alpha kinase inhibition | P49840 | AID 2650 | ADP-Glo luminescence, 60 min | inhibition, % at 10 µM | actives 0.1% (n = 320,000);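 active means more than half of replicates show inhibition above 20%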;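 further: GST-tagged GSK-3 alpha with peptide substrate and 25 µM ATP; 0% = DMSO neutral wells and 100% = GW8510 positive control wells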
Rin1 Abl inh: blocks binding of human Rin1 to Abl | P00519+Q13671 | TR-FRET Rin1/Abl binding, biochemical | inhibition, % at 7.35 µM | actives 0.4% (n = 360,000); in the data active means inhibition above about 5%, passing the limit was not always enough
STK33 kinase inh: blocks human STK33 kinase activity | actives 0.073% (n = 320,000) | Q9BYT3 | inhibition, % at 10 µM | purified STK33, MBP phosphorylation, ADP-Glo luminescence;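 active means inhibition at or above 25%, using the most active replicate where run in duplicate; inactive means inhibition below 25%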
Target sequence (Q9BYT3 whole entry, looked up): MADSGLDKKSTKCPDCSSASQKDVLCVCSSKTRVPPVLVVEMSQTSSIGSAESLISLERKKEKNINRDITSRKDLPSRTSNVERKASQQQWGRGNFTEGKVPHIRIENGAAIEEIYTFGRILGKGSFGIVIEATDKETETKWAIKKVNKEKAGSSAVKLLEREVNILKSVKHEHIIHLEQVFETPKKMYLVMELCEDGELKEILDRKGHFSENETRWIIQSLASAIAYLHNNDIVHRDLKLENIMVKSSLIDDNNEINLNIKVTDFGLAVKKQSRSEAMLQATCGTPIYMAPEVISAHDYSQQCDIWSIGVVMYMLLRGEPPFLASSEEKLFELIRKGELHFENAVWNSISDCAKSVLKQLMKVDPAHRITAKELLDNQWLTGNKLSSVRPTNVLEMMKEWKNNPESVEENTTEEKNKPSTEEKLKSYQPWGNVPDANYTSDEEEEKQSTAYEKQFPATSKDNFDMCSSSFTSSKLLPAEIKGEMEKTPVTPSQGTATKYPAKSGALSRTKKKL
GSK3B inh: inhibitors of human GSK3beta kinase. P49841. GST-GSK3beta kinase, ADP-Glo luminescence, 60 min; stronger effect = lower value. activity score (negative = inhibition), % at 10 µM. actives 0.038% (n = 300,000);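 active means more than half of replicate wells score below -50%, meaning over 50% inhibition versus plate controls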;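 further: 0% = median DMSO wells and -100% = median GW8510 positive control wells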
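Test system – GST-tagged human GSK3beta kinase, cell-free · Incubation – 60 min enzyme reaction, room temperature · Signal – ADP-Glo luminescence · Also added – peptide substrate and ATP at 25 µM · Controls – DMSO neutral wells and GW8510 at 20 µM as positive · Buffer or medium – Tris/MgCl2 kinase buffer · Measure – Luminescence-derived activity versus plate DMSO and GW8510 wells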
Dyrk1A ADPGlo: inhibitors of rat Dyrk1A kinase; Q63470; ADP-Glo luminescence, NFATc1 peptide; inhibition, % at 12.5 µM; actives 0.43% (n = 310,000); in the data active means inhibition above about 50%;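 further: plate controls were vehicle with enzyme for no effect and no enzyme for full effect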
Arrestin-AP2 inh: inhibitors of human beta-arrestin and AP2 interaction; FITC-arrestin peptide / GST-AP2 beads, flow cytometry; AP2 beta2 appendage carries R879A mutation; inhibition, % at 10 µM; actives 0.31% (n = 340,000); AID 504490;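 active means inhibition above a set limit, near 3 SD of compounds lacking own fluorescence, cut at about 54% in these data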;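 further: plate controls were DMSO wells for no effect and 5 µM unlabelled arrestin peptide for full effect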
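System: GST-AP2 R879A glutathione beads; medium: PBS, Tween 20 0.05%, BSA 0.1%; reagent: fluorescein-tagged arrestin peptide at 50 nM final; schedule: pre-incubation 12 min, peptide binding 1 h, room temperature; detection: flow cytometry, FL1 (488/535 nm); read-out: inhibition as reduced fluorescein signal on beads, percent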
Rin1-Abl confirm: confirmation of inhibitors of human Rin1-Abl interaction. shares compounds with Rin1 Abl inh. actives 49% (n = 1,300). inhibition, % at 7.35 µM. TR-FRET Rin1-Abl binding, purified proteins
GFP quench: GFP fluorescence interference artifact; inhibition, % at 6.75 µM; shares compounds with Rin1 Abl inh; inhibitors/quenchers counterscreen; actives 8.5% (n = 1,300);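 further: ABL1-eGFP fusion protein alone without its partner RIN1-SBP; 0% = protein with vehicle and 100% = wells lacking protein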
GFP quench DR: quenches GFP in dose response, Rin1-Abl counter-screen | shares compounds with Rin1 Abl inh | IC50, µM | GFP fluorescence interference/quenching counterscreen | AID 602182 | 230 tested, under 10 active; call rule not given here;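 further: ABL1-eGFP fusion protein alone without its RIN1 binding partner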
* hit, by the source's call. Unless noted, no stated cut-off is given here; in the data, active means inhibition above about 6.5%; inactive means the rest.

Screening O=C(COc1ccc(F)cc1)NCC1(N2CCOCC2)CCCCC1 returned GSK3 alpha inh -0.7, Rin1 Abl inh 11.0*, STK33 kinase inh -1.8, Arrestin-AP2 inh 8.3, Rin1-Abl confirm 0.4 and GFP quench 0.2.
For COc1cc(OC)c(-c2c3cc(O)c(=O)cc-3oc3cc(O)c(O)cc23)cc1OC the results were GSK3 alpha inh 5.4, Rin1 Abl inh 62.3*, STK33 kinase inh 0.1, Dyrk1A ADPGlo 2.0, Arrestin-AP2 inh -130.3, Rin1-Abl confirm 72.6*, GFP quench -123.7 and GFP quench DR >67.5.
`C[C@@H]1CN([C@H](C)CO)C(=O)CCCn2nncc2CO[C@H]1CN(C)Cc1ccccc1C(F)(F)F` gave Rin1 Abl inh 0.8.
`C=CCn1c(-c2ccc(N)cc2)nc2ccccc21` gave GSK3 alpha inh -3.8, Rin1 Abl inh -1.9, STK33 kinase inh -0.5, GSK3B inh 2.0, Dyrk1A ADPGlo 13.8 and Arrestin-AP2 inh 21.4.
`CC(=O)Nc1cccc(-c2ccnc3c2CC(C(=O)NCc2ccc(F)c(F)c2)O3)c1` (configuration not stated) gave Rin1 Abl inh 0.8.
`CCCn1cnnc1CNC(=O)[C@H]1O[C@@H](n2cnc3c(N)ncnc32)[C@H](O)[C@@H]1O` gave Rin1 Abl inh 2.8.
`Cc1nn(-c2ccccc2)c(C)c1C(=O)OCC(=O)N(C)c1ccccc1` gave GSK3 alpha inh -0.2, Rin1 Abl inh 9.0*, STK33 kinase inh 0.2, Arrestin-AP2 inh 0.6, Rin1-Abl confirm 2.3 and GFP quench -0.5.
For CCn1c(SCc2ccc(C(=O)OC)o2)nnc1-c1c[nH]c2ccccc12 the results were GSK3 alpha inh 0.7, Rin1 Abl inh 13.6*, STK33 kinase inh -1.0, GSK3B inh 1.9, Dyrk1A ADPGlo 3.5, Arrestin-AP2 inh -2.8, Rin1-Abl confirm 10.6* and GFP quench -0.1.
`COc1ccc(OC)c(CCNC(=O)Cc2ccc(NC3=NC4CS(=O)(=O)CC4S3)cc2)c1` (configuration not stated) gave GSK3 alpha inh 2.6, Rin1 Abl inh 11.1*, STK33 kinase inh -1.0, GSK3B inh 1.2, Dyrk1A ADPGlo -3.5, Arrestin-AP2 inh -2.8, Rin1-Abl confirm 13.3* and GFP quench -0.7.
`Cc1ccc(C(C[N+](=O)[O-])c2c(C)[nH]n(-c3ccccc3)c2=O)cc1` (configuration not stated) gave GSK3 alpha inh 4.4, Rin1 Abl inh 6.0*, STK33 kinase inh -0.1, GSK3B inh -0.4, Dyrk1A ADPGlo 1.6, Arrestin-AP2 inh 7.7, Rin1-Abl confirm 2.3 and GFP quench -1.0.
`COc1ccc(NC(=O)c2cc(C3CCCCN3S(C)(=O)=O)on2)c(C)c1` (configuration not stated) gave Rin1 Abl inh 2.2.
For Cc1ccc(-n2c(SCc3cc(=O)n4ccsc4n3)nnc2-c2cccnc2)c(C)c1 the results were GSK3 alpha inh 0.7, Rin1 Abl inh 16.6*, STK33 kinase inh 0.3, GSK3B inh -2.5, Dyrk1A ADPGlo -1.4, Arrestin-AP2 inh -4.3, Rin1-Abl confirm 19.2*, GFP quench -0.2 and GFP quench DR >67.5.
For Cc1ccc(S(=O)(=O)Nc2cccc(C(=O)NCCN3CCOCC3)c2)cc1F the results were GSK3 alpha inh -4.4, Rin1 Abl inh 2.0, STK33 kinase inh 0.8, Dyrk1A ADPGlo 15.7 and Arrestin-AP2 inh 6.1.
CC1(C)CC(=O)N(c2ccc(Cl)cc2Cl)C(=O)C1 was read as GSK3 alpha inh -1.7, Rin1 Abl inh 2.8, STK33 kinase inh -1.7, GSK3B inh 0.4, Dyrk1A ADPGlo -3.9 and Arrestin-AP2 inh -6.7.
For CC(C)c1ccc(NC(=O)c2cccnc2)cc1 the results were GSK3 alpha inh 0.0, Rin1 Abl inh -2.5, STK33 kinase inh 0.6, GSK3B inh -3.8, Dyrk1A ADPGlo 0.5 and Arrestin-AP2 inh 4.3.
For Nc1nnc(CCCCc2cccs2)o1 the results were Rin1 Abl inh 7.6*, Dyrk1A ADPGlo 4.8, Arrestin-AP2 inh -4.6, Rin1-Abl confirm 2.0 and GFP quench -0.5.
`CCOC(=O)CSc1ccc2nnc(-c3cccnc3)n2n1` gave GSK3 alpha inh 4.3, Rin1 Abl inh 7.5*, STK33 kinase inh -0.7, GSK3B inh 0.0, Dyrk1A ADPGlo 1.3, Arrestin-AP2 inh 9.8, Rin1-Abl confirm -3.2 and GFP quench -1.2.
`COc1ccc(C[C@H]2CN3C(=NC[C@@H]3Cc3ccc(O)cc3)N2C[C@H](C)NC(=O)c2ccc(C)c(Br)c2)cc1` gave GSK3 alpha inh 5.9, Rin1 Abl inh 9.4*, STK33 kinase inh -0.8, GSK3B inh -1.4, Dyrk1A ADPGlo 10.4, Arrestin-AP2 inh -4.4, Rin1-Abl confirm 1.3 and GFP quench 0.0.
COc1ccc(NS(=O)(=O)c2ccc(F)c(Cl)c2)cn1 was read as GSK3 alpha inh -2.7, Rin1 Abl inh 0.5, STK33 kinase inh -0.3, GSK3B inh -1.9, Dyrk1A ADPGlo -3.8 and Arrestin-AP2 inh 16.4.
`CC1CN(S(=O)(=O)c2cccc(C(=O)Nc3ccc(S(=O)(=O)NC4=NCCCCC4)cc3)c2)CC(C)O1` (configuration not stated) gave GSK3 alpha inh -0.5, Rin1 Abl inh -3.1, STK33 kinase inh -0.3, GSK3B inh 1.8, Dyrk1A ADPGlo 4.8 and Arrestin-AP2 inh 2.8.
For CC1(C)CC[C@]2(C(=O)O)[C@H](O)C[C@]3(C)C(=CCC4[C@@]5(C)C[C@H](O)[C@H](O)[C@@](C)(CO)C5CC[C@]43C)[C@@H]2C1 (some centres not stated) the results were GSK3 alpha inh -1.5, Rin1 Abl inh 1.9, STK33 kinase inh -0.5, GSK3B inh -0.2, Dyrk1A ADPGlo 3.3 and Arrestin-AP2 inh -3.8.
For COc1ccccc1N1CCN(Cc2cc(Br)c(O)c3ncccc23)CC1 the results were GSK3 alpha inh -2.4, Rin1 Abl inh 9.7*, STK33 kinase inh -2.6, GSK3B inh 1.4, Dyrk1A ADPGlo 6.2, Arrestin-AP2 inh 4.1, Rin1-Abl confirm 0.3 and GFP quench 2.2.
Screening CS(=O)(=O)c1ccc(CNC(=O)C2(C(F)(F)F)CC(CCCO)CCCO2)cc1 (configuration not stated) returned GSK3 alpha inh 1.9, STK33 kinase inh 1.4 and GSK3B inh -5.2.
Cc1cc(C)c2[nH]c(O)c(N=NC(=S)NCC3CCCO3)c2c1 (configuration not stated) was read as Rin1 Abl inh -12.5, GSK3B inh 0.1, Dyrk1A ADPGlo -1.5 and Arrestin-AP2 inh -0.8.
Screening COc1ccc(OC)c(S(=O)(=O)NC2CC(=O)N(c3ccc(C)c(C)c3)C2)c1 (configuration not stated) returned GSK3 alpha inh 0.5, Rin1 Abl inh 0.7, STK33 kinase inh -0.9, GSK3B inh -0.1, Dyrk1A ADPGlo 5.4 and Arrestin-AP2 inh -3.2.
`CCN(CC)Cc1c(C(=O)N/N=C/c2cccc3ccccc23)nnn1-c1nonc1N` gave GSK3 alpha inh 3.3, Rin1 Abl inh 2.9, STK33 kinase inh 1.2, GSK3B inh 2.0, Dyrk1A ADPGlo 2.8 and Arrestin-AP2 inh 10.1.

Screens from PubChem BioAssay.
